Calls of active or inactive are those of the source. No cut-off for these calls is given here.
Experiments:
[1] = Cytotoxicity against human thymidine kinase-negative OST cells after 3 to 4 days; type: cell-based
[2] = Cytotoxicity against human PBMC cells after 3 to 4 days; type: cell-based
[3] = tested on: Human immunodeficiency virus 1; assay: Antiviral activity against HIV-1 3B infected in human HUT78 cells assessed as prevention of syncytium formation between persistently HIV-1 3B-infected HUT-78 cells and uninfected SupT1 cells after 3 to 4 days by ELISA; type: functional, organism-based; details: Human immunodeficiency virus 1, 3B, SUP-T1
[4] = tested on: Human immunodeficiency virus 1; assay: Antiviral activity against X4 tropic HIV-1 3B infected in human Raji cells expressing DC-SIGN gene assessed as prevention of syncytium formation between persistently HIV-1 3B-infected Raji cells and uninfected human C8166 cells after 36 to 42 hrs by microscopic analysis; type: functional, organism-based; details: Human immunodeficiency virus 1, 3B
In short: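 Raji/DC-SIGN cells exposed 60 min to HIV-1 IIIB (2.2 × 10^6 pg/ml p24), washed by two centrifugations, then plated with compound dilutions and C8166 cells (10^7/ml, 50 μl); cocultures at 37°C scored microscopically for syncytia at ~36–48 h.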

[5] = Antiviral activity against SIV mac251 infected in human Raji cells expressing DC-SIGN gene assessed as inhibition of virus capture by Raji cells after 60 mins by ELISA; type: functional, cell-based, Simian immunodeficiency virus - mac; details: Simian immunodeficiency virus, 251, Raji, 1 h
[6] = Binding affinity to HIV-1 HXB2 gp41 after 6 mins by SPR analysis in presence of 10 mM CaCl2; set-up: species or system Human immunodeficiency virus 1
[7] = tested on: PBMC; assay: Immunostimulatory activity against human PBMC assessed as IL-1ra production at 21 uM after 72 hrs; type: functional, cell-based
In short: (§1)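 Unstimulated PBMCs and PHA-blasts from three donors, in three independent experiments, cultured with test compound at 20 μg/ml (21 or 22 μM). Supernatants collected after 72 h. The cytokine profile was read on a Bio-Plex 27-plex human cytokine bead immunoassay, using beads coupled to cytokine-specific monoclonal antibodies and run per the kit instructions.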

[8] = tested on: PBMC; assay: Immunostimulatory activity against human PBMC assessed as IL-6 production at 21 uM after 72 hrs; type: functional, cell-based; in short: as §1
[9] = tested on: PBMC; assay: Immunostimulatory activity against human PBMC assessed as FGF production at 21 uM after 72 hrs; type: functional, cell-based
In short: (§2)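 PBMCs and PHA blasts from three donors (three independent experiments) cultured with 21 μM compound; supernatants collected at 72 h; cytokines quantified with the Bio-Plex human 27-plex bead immunoassay.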

[10] = tested on: PBMC; assay: Immunostimulatory activity against human PBMC assessed as G-CSF production at 21 uM after 72 hrs; type: functional, cell-based; in short: as §2
[11] = tested on: PBMC; assay: Immunostimulatory activity against human PBMC assessed as MCP-1 production at 21 uM after 72 hrs; type: functional, cell-based; in short: as §1
[12] = tested on: PBMC; assay: Immunostimulatory activity against human PBMC assessed as MIP-1alpha production at 21 uM after 72 hrs; type: functional, cell-based; in short: as §1
[13] = tested on: PBMC; assay: Immunostimulatory activity against human PBMC assessed as RANTES production at 21 uM after 72 hrs; type: functional, cell-based; in short: as §1
[14] = tested on: PBMC; assay: Immunostimulatory activity against human PBMC assessed as IL-2 production at 22 uM after 72 hrs; type: functional, cell-based; in short: as §1
[15] = tested on: PBMC; assay: Immunostimulatory activity against human PBMC assessed as IL-8 production at 22 uM after 72 hrs; type: functional, cell-based; in short: as §1
[16] = tested on: PBMC; assay: Immunostimulatory activity against human PBMC assessed as IL-12 production at 22 uM after 72 hrs; type: functional, cell-based; in short: as §1
[17] = tested on: PBMC; assay: Immunostimulatory activity against human PBMC assessed as IL-13 production at 22 uM after 72 hrs; type: functional, cell-based; in short: as §1
[18] = tested on: PBMC; assay: Immunostimulatory activity against human PBMC assessed as eotoxin production at 22 uM after 72 hrs; type: functional, cell-based
In short: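 In three independent experiments, PBMCs and PHA-blasts from three donors were cultured with compound for 72 h. Supernatants were analysed with a bead-based 27-plex human cytokine immunoassay covering interleukins, chemokines, growth factors, IFN-γ and TNF-α.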

[19] = tested on: PBMC; assay: Immunostimulatory activity against human PBMC assessed as FGF production at 22 uM after 72 hrs; type: functional, cell-based
[20] = tested on: PBMC; assay: Immunostimulatory activity against human PBMC assessed as suppression of PDGF production at 21 uM after 72 hrs; type: functional; in short: as §1
[21] = tested on: PBMC; assay: Immunostimulatory activity against human PBMC assessed as suppression of RANTES production at 22 uM after 72 hrs; type: functional
[22] = tested on: PBMC; assay: Immunostimulatory activity against human PBMC assessed as suppression of IL-4 production at 22 uM after 72 hrs; type: functional; in short: as §1
[23] = tested on: PBMC; assay: Immunostimulatory activity against human PBMC assessed as suppression of PDGF production at 22 uM after 72 hrs; type: functional
[24] = tested on: Human immunodeficiency virus 1; assay: Ratio of EC90 to EC50 for R5 tropic HIV-1 clade A isolate UG273 infected in human PBMC; type: functional
In short: (§3)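 PBMCs from healthy donors were PHA-stimulated (2 μg/ml, 3 days, 37°C), then seeded at 0.5 × 10^6 per well with compound dilutions in RPMI 1640 with 10% FCS and IL-2 (25 U/ml). Virus was added at 250 pg p24 or p27/ml final. On day 12, supernatant HIV-1 p24 or HIV-2 p27 was measured by ELISA, giving EC50 and EC90.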

[25] = tested on: Human immunodeficiency virus 1; assay: Ratio of EC90 to EC50 for X4 tropic HIV-1 group O isolate BCF06 infected in human PBMC; type: functional; in short: as §3
[26] = tested on: Human immunodeficiency virus 1; assay: Ratio of EC90 to EC50 for X4 tropic HIV-1 Bal infected in human PBMC; type: functional; details: in the assay text read “R5 tropic” for “X4 tropic”; in short: as §3
[27] = Cytotoxicity against human C8166 cells after 3 to 4 days; type: cell-based
In short: (§4)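 Cells seeded at 20,000–75,000 per well with compound dilutions, incubated 3–4 days at 37°C, and counted on a Coulter particle counter; CC50 is the concentration inhibiting proliferation by 50%.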

[28] = Cytotoxicity against human HeLa cells after 3 to 4 days; type: cell-based; in short: as §4
[29] = tested on: Human immunodeficiency virus 1; assay: Antiviral activity against HIV-1 3B infected in human CEM cells assessed as inhibition of virus-induced cytopathicity after 3 to 4 days by microscopic analysis; type: functional, organism-based; details: Human immunodeficiency virus 1, 3B, CCRF-CEM
In short: (§5)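 CEM or C8166 cells at 5 × 10^5/ml infected with HIV-1 at 100 CCID50 per ml, then mixed 1:1 with compound dilutions and held at 37°C for 3–4 days. Giant cells were counted microscopically at ×100 against untreated infected cultures. EC50 is the concentration cutting syncytium formation by 50%.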

[30] = tested on: Human immunodeficiency virus 2; assay: Antiviral activity against HIV-2 ROD infected in human CEM cells assessed as inhibition of virus-induced cytopathicity after 3 to 4 days by microscopic analysis; type: functional, organism-based; details: Human immunodeficiency virus 2, ISOLATE ROD, CCRF-CEM
In short: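 CEM cells (5 × 10^5/ml) infected at 100 CCID50/ml, mixed 1:1 with compound dilutions, incubated 3–4 days at 37°C; giant cells counted microscopically against untreated infected controls; EC50 is the concentration preventing syncytium formation by 50%.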

[31] = tested on: Human immunodeficiency virus 2; assay: Antiviral activity against HIV-2 ROD infected in human MT4 cells assessed as inhibition of virus-induced cytopathicity after 7 days by trypan blue staining; type: functional, organism-based; details: Human immunodeficiency virus 2, ISOLATE ROD, MT4, 168 h
[32] = tested on: Human immunodeficiency virus 1; assay: Antiviral activity against HIV-1 3B infected in human C8166 cells assessed as inhibition of virus-induced cytopathicity after 3 to 4 days by microscopic analysis; type: functional, organism-based; details: Human immunodeficiency virus 1, 3B; in short: as §5
[33] = Cytotoxicity against human CEM cells after 7 days by trypan blue staining; type: cell-based, CCRF-CEM

Structure (SMILES)	CC50 [1] [µM]	CC50 [2] [µM]	EC50 [3] [µM]	EC50 [4] [µM]	IC50 [5] [µM]	Kd [6] [µM]	Activity [7]	Activity [8]	Activity [9]	Activity [10]	Activity [11]	Activity [12]	Activity [13]	Activity [14]	Activity [15]	Activity [16]	Activity [17]	Activity [18]	Activity [19]	fold change (FC) [20]	also measured
CN[C@@H]1[C@H](O[C@@H]2OC[C@@H](O)[C@H](O)[C@H]2O)[C@@H](O)[C@H](O[C@H]2c3cc(C)c(C(=O)N[C@H](C)C(=O)O)c(O)c3-c3c(cc4c(c3O)C(=O)c3cc(OC)cc(O)c3C4=O)[C@@H]2O)O[C@@H]1C [PRADIMICIN A]	> 50	> 50	3.4	5.4	16	14.9	inactive	inactive	inactive	inactive	inactive	inactive	inactive	inactive	inactive	inactive	inactive	inactive	inactive	2	fold change (FC) [21]: 4; fold change (FC) [22]: 2; fold change (FC) [23]: 2; Ratio [24]: 2; Ratio [25]: 2; Ratio [26]: 2; CC50 [27]: > 50 µM; CC50 [28]: > 50 µM; EC50 [29]: 5.9 µM; EC50 [30]: 5.2 µM; EC50 [31]: 5 µM; EC50 [32]: 2.6 µM; CC50 at 168 h [33]: > 100 µM
CN[C@@H]1[C@H](O[C@@H]2O[C@H](CO)[C@@H](O)[C@H](OS(=O)(=O)O)[C@H]2O)[C@@H](O)[C@H](O[C@H]2c3cc(C)c(C(=O)N[C@H](C)C(=O)O)c(O)c3-c3c(cc4c(c3O)C(=O)c3cc(OC)cc(O)c3C4=O)[C@@H]2O)O[C@@H]1C [PRADIMICIN S]	> 230	> 230	6	5.1	16	9.93	inactive	inactive	inactive	inactive	inactive	inactive	inactive	inactive	inactive	inactive	inactive	inactive	inactive	2	fold change (FC) [21]: 4; fold change (FC) [22]: 2; fold change (FC) [23]: 2; Ratio [24]: 2; Ratio [25]: 2; Ratio [26]: 2; CC50 [27]: > 230 µM; CC50 [28]: > 230 µM; EC50 [29]: 8.9 µM; EC50 [30]: 9.6 µM; EC50 [31]: 4.7 µM; EC50 [32]: 5.1 µM; CC50 at 168 h [33]: > 100 µM

Source: ChEMBL document CHEMBL1671680, “Pradimicin S, a highly soluble nonpeptidic small-size carbohydrate-binding antibiotic, is an anti-HIV drug lead for both microbicidal and systemic use” (Antimicrob Agents Chemother, 2010)
